Test results as given in ChEMBL document CHEMBL1154855 (Eur J Med Chem, 2010).
pEC50, pIC50: −log10 of the molar value.

What was measured:
[1] = test system: Human immunodeficiency virus 1; assay: Antiviral activity against HIV1 3B-infected in human MT4 cells assessed as protection from virus-induced cytopathogenicity after 5 days by MTT assay; assay type: functional, organism-based; conditions: Human immunodeficiency virus 1, 3B, MT4, 120 h
Summary of the method: (§1)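 MT-4 cells at 3 × 10^4 per well were infected with HIV (IIIB or ROD) at 50% cell culture infective doses. Graded compound concentrations were added immediately after infection. Plates were incubated for 5 days at 37 °C and viable cells were counted by MTT.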

[2] = test system: Human immunodeficiency virus 2; assay: Antiviral activity against HIV2 ROD infected in human MT4 cells assessed as protection from virus-induced cytopathogenicity after 5 days by MTT assay; assay type: functional, organism-based; conditions: Human immunodeficiency virus 2, ISOLATE ROD, MT4, 120 h; summary of the method: as §1
[3] = Cytotoxicity against HIV2 ROD infected human MT4 cells by MTT assay; assay type: cell-based; conditions: MT4 cells infected with HIV-2 ROD
Summary of the method: (§2)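 MT-4 cells (3 × 10^4 per well) were cultured in microdilution trays with various concentrations of compound, then incubated 5 days at 37 °C, and viable cell number was read by MTT.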

[4] = Selectivity index, ratio of CC50 for HIV2 ROD infected human MT4 cells to IC50 for […] ROD; assay type: functional
[5] = test system: HeLa; assay: Cytotoxicity against VSV infected human HeLa cells by trypan blue exclusion method; assay type: cell-based; conditions: hela
Summary of the method: (§3)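 Uninfected confluent cultures were run in parallel with the infected cultures. Medium was replaced by 1 ml maintenance medium with serial compound concentrations; cell controls received no compound. Cultures were incubated at 37 °C. After 2 and 7 days, compound was withdrawn and viability was determined by trypan blue exclusion.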

[6] = test system: HeLa; assay: Cytotoxicity against Human coxsackievirus B4 infected human HeLa cells by trypan blue exclusion method; assay type: cell-based; conditions: hela; summary of the method: as §3
[7] = test system: HeLa; assay: Cytotoxicity against Respiratory syncytial virus infected human HeLa cells by trypan blue exclusion method; assay type: cell-based; conditions: hela; summary of the method: as §3
[8] = test system: HEL; assay: Cytotoxicity against Herpes simplex virus 1 KOS infected HEL cells by trypan blue exclusion method; assay type: cell-based; conditions: human, hel; summary of the method: as §3
[9] = test system: HEL; assay: Cytotoxicity against Herpes simplex virus 2 G infected HEL cells by trypan blue exclusion method; assay type: cell-based; conditions: human, hel; summary of the method: as §3
[10] = test system: HEL; assay: Cytotoxicity against Vaccinia virus infected HEL cells by trypan blue exclusion method; assay type: cell-based; conditions: human, hel; summary of the method: as §3
[11] = test system: HEL; assay: Cytotoxicity against VSV infected HEL cells by trypan blue exclusion method; assay type: cell-based; conditions: human, hel; summary of the method: as §3
[12] = test system: HEL; assay: Cytotoxicity against acyclovir-sensitive Herpes simplex virus 1 KOS infected HEL cells by trypan blue exclusion method; assay type: cell-based; conditions: human; summary of the method: as §3
[13] = test system: Vero; assay: Cytotoxicity against PIV 3 infected african green monkey Vero cells by trypan blue exclusion method; assay type: cell-based; conditions: chlorocebus sabaeus, vero; summary of the method: as §3
[14] = test system: Vero; assay: Cytotoxicity against Reovirus 1 infected african green monkey Vero cells by trypan blue exclusion method; assay type: cell-based; conditions: chlorocebus sabaeus, vero; summary of the method: as §3
[15] = test system: Vero; assay: Cytotoxicity against Sindbis virus infected african green monkey Vero cells by trypan blue exclusion method; assay type: cell-based; conditions: chlorocebus sabaeus, vero; summary of the method: as §3
[16] = test system: Vero; assay: Cytotoxicity against Human coxsackievirus B4 infected african green monkey Vero cells by trypan blue exclusion method; assay type: cell-based; conditions: chlorocebus sabaeus, vero; summary of the method: as §3
[17] = test system: Vero; assay: Cytotoxicity against Punta Toro virus infected african green monkey Vero cells by trypan blue exclusion method; assay type: cell-based; conditions: chlorocebus sabaeus, vero; summary of the method: as §3
[18] = Cytotoxicity against Feline coronavirus infected cat CRFK cells by trypan blue exclusion method; assay type: cell-based, Felis catus; conditions: crfk; summary of the method: as §3
[19] = Cytotoxicity against Feline herpesvirus infected cat CRFK cells by trypan blue exclusion method; assay type: cell-based, Felis catus; conditions: crfk; summary of the method: as §3
[20] = test system: MDCK; assay: Cytotoxicity against Influenza A virus subtype H1N1 infected MDCK cells by trypan blue exclusion method; assay type: cell-based, Canis lupus familiaris; conditions: dog
[21] = test system: MDCK; assay: Cytotoxicity against Influenza A virus subtype H3N2 infected MDCK cells by trypan blue exclusion method; assay type: cell-based, Canis lupus familiaris; conditions: dog
[22] = test system: MDCK; assay: Cytotoxicity against Influenza B virus infected MDCK cells by trypan blue exclusion method; assay type: cell-based, Canis lupus familiaris; conditions: dog
[23] = Cytotoxicity against HIV1 3B-infected human MT4 cells by MTT assay; assay type: cell-based; conditions: MT4 cells infected with HIV-1 3B; summary of the method: as §2
[24] = test system: Coxsackievirus B4; assay: Antiviral activity against Human coxsackievirus B4 infected in human HeLa cells assessed as protection from virus-induced cytopathogenicity after 2 days by MTT assay; assay type: functional, organism-based; conditions: Enterovirus B, 48 h
[25] = test system: Mammalian orthoreovirus 1; assay: Antiviral activity against Reovirus 1 infected in african green monkey Vero cells assessed as protection from virus-induced cytopathogenicity after 6 to 7 days by MTT assay; assay type: functional, organism-based; conditions: Mammalian orthoreovirus 1, Vero
[26] = test system: Vesicular stomatitis virus; assay: Antiviral activity against VSV infected in human HeLa cells assessed as protection from virus-induced cytopathogenicity after 1 to 2 days by MTT assay; assay type: functional, organism-based
[27] = test system: Respiratory syncytial virus; assay: Antiviral activity against Respiratory syncytial virus infected in human HeLa cells assessed as protection from virus-induced cytopathogenicity after 4 days by MTT assay; assay type: functional, organism-based; conditions: 96 h
[28] = test system: Human alphaherpesvirus 1; assay: Antiviral activity against Herpes simplex virus 1 KOS infected in HEL cells assessed as protection from virus-induced cytopathogenicity after 2 to 3 days by MTT assay; assay type: functional, organism-based; conditions: Human alphaherpesvirus 1, KOS
[29] = test system: Human alphaherpesvirus 2; assay: Antiviral activity against Herpes simplex virus 2 G infected in HEL cells assessed as protection from virus-induced cytopathogenicity after 2 to 3 days by MTT assay; assay type: functional, organism-based; conditions: Human alphaherpesvirus 2, strain G
[30] = test system: Vesicular stomatitis virus; assay: Antiviral activity against VSV infected in HEL cells assessed as protection from virus-induced cytopathogenicity after 1 to 2 days by MTT assay; assay type: functional, organism-based
[31] = test system: Human alphaherpesvirus 1; assay: Antiviral activity against acyclovir-sensitive Herpes simplex virus 1 KOS infected in HEL cells assessed as protection from virus-induced cytopathogenicity after 2 to 3 days by MTT assay; assay type: functional, organism-based; conditions: Human alphaherpesvirus 1, KOS
[32] = test system: Human respirovirus 3; assay: Antiviral activity against PIV 3 infected in african green monkey Vero cells assessed as protection from virus-induced cytopathogenicity after 6 to 7 days by MTT assay; assay type: functional, organism-based; conditions: Human respirovirus 3, Vero
[33] = test system: Sindbis virus; assay: Antiviral activity against Sindbis virus infected in african green monkey Vero cells assessed as protection from virus-induced cytopathogenicity after 2 to 3 days by MTT assay; assay type: functional, organism-based
[34] = test system: Coxsackievirus B4; assay: Antiviral activity against Human coxsackievirus B4 infected in african green monkey Vero cells assessed as protection from virus-induced cytopathogenicity after 2 days by MTT assay; assay type: functional, organism-based; conditions: Enterovirus B, 48 h
[35] = test system: Punta Toro virus; assay: Antiviral activity against Punta Toro virus infected in african green monkey Vero cells assessed as protection from virus-induced cytopathogenicity by MTT assay; assay type: functional, organism-based
[36] = test system: Feline coronavirus; assay: Antiviral activity against Feline coronavirus infected in cat CRFK cells assessed as protection from virus-induced cytopathogenicity by MTT assay; assay type: functional, organism-based; conditions: Alphacoronavirus 1, CRFK
[37] = test system: Felid alphaherpesvirus 1; assay: Antiviral activity against Feline herpesvirus infected in cat CRFK cells assessed as protection from virus-induced cytopathogenicity by MTT assay; assay type: functional, organism-based; conditions: Felid alphaherpesvirus 1, CRFK
[38] = test system: Influenza A virus; assay: Antiviral activity against Influenza A virus H1N1 infected in MDCK cells assessed as protection from virus-induced cytopathogenicity after 6 to 7 days by MTT assay; assay type: functional, organism-based
[39] = test system: Influenza A virus; assay: Antiviral activity against Influenza A virus H3N2 infected in MDCK cells assessed as protection from virus-induced cytopathogenicity after 6 to 7 days by MTT assay; assay type: functional, organism-based
[40] = test system: Influenza B virus; assay: Antiviral activity against Influenza B virus infected in MDCK cells assessed as protection from virus-induced cytopathogenicity after 6 to 7 days by MTT assay; assay type: functional, organism-based

## COc1cc(/C=C/C(=O)CC(=O)/C=C/c2ccc(OCCOC(=O)CCC(NC(=O)c3ccc(NCc4cnc5nc(N)[nH]c(=O)c5n4)cc3)C(=O)O)c(OC)c2)ccc1O (stereo not given)
[1]
  pIC50: 7.20
[2]
  pIC50: 7.16
[3]
  CC50: > 69 nM
[4]
  Ratio CC50/IC50: <1
[5]
  CC50: > 119 nM
[6]
  CC50: > 119 nM
[7]
  CC50: > 119 nM
[8]
  CC50: > 119 nM
[9]
  CC50: > 119 nM
[10]
  CC50: > 119 nM
[11]
  CC50: > 119 nM
[12]
  CC50: > 119 nM
[13]
  CC50: > 119 nM
[14]
  CC50: > 119 nM
[15]
  CC50: > 119 nM
[16]
  CC50: > 119 nM
[17]
  CC50: > 119 nM
[18]
  CC50: > 119 nM
[19]
  CC50: > 119 nM
[20]
  CC50: > 119 nM
[21]
  CC50: > 119 nM
[22]
  CC50: > 119 nM
[23]
  CC50: > 63 nM
[24]
  pEC50: < 6.92
[25]
  pEC50: < 6.92
[26]
  pEC50: < 6.92
[27]
  pEC50: < 6.92
[28]
  pEC50: < 6.92
[29]
  pEC50: < 6.92
[30]
  pEC50: < 6.92
[31]
  pEC50: < 6.92
[32]
  pEC50: < 6.92
[33]
  pEC50: < 6.92
[34]
  pEC50: < 6.92
[35]
  pEC50: < 6.92
[36]
  pEC50: 7.11
[37]
  pEC50: 6.98
[38]
  pEC50: < 6.92
[39]
  pEC50: < 6.92
[40]
  pEC50: < 6.92
